Results: ChEMBL document CHEMBL2434935, “Design, syntheses, and characterization of pharmacophore based chemokine receptor CCR5 antagonists as anti prostate cancer agents” (Eur J Med Chem, 2013)
Active and inactive are the calls of the source. The rule behind the calls is not given here.

What was measured:
[1] = target: T1, C-C chemokine receptor type 5 (Homo sapiens, UniProt P51681); assay: Agonist activity at CCR5 (unknown origin) expressed in MOLT4 cells transfected with Gqi5 assessed as induction of calcium ion mobilization after 15 mins by microplate reader method; format: functional, cell-based; conditions: MOLT-4
In short: (§1)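 CCR5-MOLT-4 cells transfected with Gqi5 (Lipofectamine 2000), kept in RPMI 1640/10% FBS with penicillin, streptomycin and 1 mg/mL G418 at 37 °C, 5% CO2. At 48 h post-transfection the cells were resuspended in 50:1 HBSS:HEPES buffer and loaded with Fluo4-AM plus probenecid for 45 min. Ligands were added at varying concentrations for 15 min, then RANTES or buffer was added at 16 s. Fluorescence was read at 494/516 nm for 120 s.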
Target sequence in this assay (P51681 whole entry, looked up): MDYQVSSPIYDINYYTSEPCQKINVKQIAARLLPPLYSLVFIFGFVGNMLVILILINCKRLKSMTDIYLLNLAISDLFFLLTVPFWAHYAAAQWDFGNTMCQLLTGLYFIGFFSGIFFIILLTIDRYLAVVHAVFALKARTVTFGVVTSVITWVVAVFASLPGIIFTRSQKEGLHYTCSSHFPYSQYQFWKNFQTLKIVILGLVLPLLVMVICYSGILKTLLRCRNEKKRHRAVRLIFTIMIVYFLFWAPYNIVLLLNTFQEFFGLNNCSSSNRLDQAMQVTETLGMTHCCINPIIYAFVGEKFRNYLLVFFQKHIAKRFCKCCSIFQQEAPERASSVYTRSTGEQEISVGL

[2] = target: T1, C-C chemokine receptor type 5; assay: Antagonist activity at CCR5 (unknown origin) expressed in MOLT4 cells transfected with Gqi5 assessed as inhibition of RANTES-induced calcium ion mobilization after 15 mins by microplate reader method; format: functional, cell-based, MOLT-4; conditions: for inhibition: MOLT-4; in short: as §1
PC-3 = assay: Antiproliferative activity against human PC3 cells after 72 hrs by WST-1 assay; format: functional; conditions: for EC50: PC-3, 72 h, read-out: ED50 (the source's name)
In short: (§2)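 PC-3 cells kept in serum-free RPMI with L-glutamine, ITS and gentamicin plus 10% FBS. M12 cells got 5% FBS, then after 24 h serum-free medium with 0.01% EGF. Cells plated at 1000/well; after 24 h, drugs added at various concentrations in PBS (controls PBS) for 72 h. Medium then replaced with serum-free medium:WST-1 9:1, absorbance read after 3 h. Non-linear regression fit; mean ± S.E.M., ≥3 experiments in triplicate.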

[3] = Cytotoxicity against mouse NIH/3T3 cells after 48 hrs by neutral red dye uptake assay; format: cell-based, NIH3T3; conditions: read-out: TC50
In short: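 NIH-3T3 mouse embryonic fibroblasts grown in medium with 10% newborn calf serum and 1% penicillin:streptomycin. Compounds at various concentrations in DMEM dilution medium for 48 h. After HBSS wash, neutral red 25 µg/mL in DMEM/5% NBCS for 3 ± 0.1 h. Dye extracted with 50% ethanol/1% acetic acid, shaken 20 min, absorbance 540 nm. TC50 by non-linear regression.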

M12 = assay: (§3) Antiproliferative activity against human M12 cells after 72 hrs by WST-1 assay; format: functional; in short: as §2
[4] = as §3; format: functional; conditions: M12, 72 h, read-out: ED50 (the source's name); in short: as §2

| SMILES | Activity [1] | IC50 [2] [µM] | inhibition [2] | EC50 (PC-3) [µM] | Activity (PC-3) | CC50 at 48 h [3] [µM] | Activity (M12) | EC50 [4] [µM] |
| --- | --- | --- | --- | --- | --- | --- | --- | --- |
| CC(C)Oc1ccc(C2CCN(Cc3ccc(N)cc3)CC2)cc1NC(=O)c1ccccc1 | inactive | 66.2 | Dose-dependent effect | – | – | – | – | – |
| CC(=O)Nc1ccc(CN2CCC(c3ccc(OC(C)C)c(NC(=O)c4cnccn4)c3)CC2)cc1 | inactive | 88.1 | Dose-dependent effect | – | – | – | – | – |
| CC(C)Oc1ccc(C2CCN(Cc3ccc(N)cc3)CC2)cc1NC(=O)c1cnccn1 | inactive | 77.8 | Dose-dependent effect | – | – | – | – | – |
| CCOc1ccc(C2CCN(Cc3ccc([N+](=O)[O-])cc3)CC2)cc1NC(=O)c1cnccn1 | inactive | 61 | Dose-dependent effect | 109 | Dose-dependent effect | > 100 | Dose-dependent effect | – |
| CCOc1ccc(C2CCN(Cc3ccc(N)cc3)CC2)cc1NC(=O)c1ccccc1 | inactive | 63 | Dose-dependent effect | – | – | – | – | – |
| COc1ccc(C2CCN(Cc3ccc([N+](=O)[O-])cc3)CC2)cc1NC(=O)c1cnccn1 | inactive | 73 | Dose-dependent effect | – | – | – | – | – |
| COc1ccc(C2CCN(Cc3ccc(NC(C)=O)cc3)CC2)cc1NC(=O)c1cnccn1 | inactive | 59 | Dose-dependent effect | – | – | – | – | – |
| CCOc1ccc(C2CCN(Cc3ccc(N(CC)CC)cc3)CC2)cc1NC(=O)c1ccccc1 | inactive | 64 | Dose-dependent effect | 86.6 | Dose-dependent effect | 49.5 | Dose-dependent effect | 15.9 |
| CC(C)Oc1ccc(C2CCN(Cc3ccc([N+](=O)[O-])cc3)CC2)cc1NC(=O)c1cnccn1 | inactive | 65.7 | Dose-dependent effect | – | – | – | – | – |
| CCOc1ccc(C2CCN(Cc3ccc(NC(C)=O)cc3)CC2)cc1NC(=O)c1ccccc1 | inactive | 115 | Dose-dependent effect | – | – | – | – | – |
| CCN(CC)c1ccc(CN2CCC(c3ccc(OC)c(NC(=O)c4ccccc4)c3)CC2)cc1 | inactive | 90 | Dose-dependent effect | – | – | – | – | – |
| CCN(CC)c1ccc(CN2CCC(c3ccc(OC(C)C)c(NC(=O)c4ccccc4)c3)CC2)cc1 | inactive | 138 | Dose-dependent effect | – | – | – | – | – |
| COc1ccc(C2CCN(Cc3ccc(N)cc3)CC2)cc1NC(=O)c1ccccc1 | inactive | 77 | Dose-dependent effect | – | – | – | – | – |
| COc1ccc(C2CCN(Cc3ccc(NC(C)=O)cc3)CC2)cc1NC(=O)c1ccccc1 | inactive | 70.8 | Dose-dependent effect | 60 | Dose-dependent effect | 92.2 | Dose-dependent effect | 79.9 |
| CCN(CC)c1ccc(CN2CCC(c3ccc(OC(C)C)c(NC(=O)c4cnccn4)c3)CC2)cc1 | inactive | 61 | Dose-dependent effect | – | – | – | – | – |
| CC(=O)Nc1ccc(CN2CCC(c3ccc(OC(C)C)c(NC(=O)c4ccccc4)c3)CC2)cc1 | inactive | 92.2 | Dose-dependent effect | – | – | – | – | – |

Stronger by IC50 [2], values ahead:

| Activity [1] | IC50 [2] [µM] | inhibition [2] | EC50 (PC-3) [µM] | SMILES | Activity (PC-3) | CC50 at 48 h [3] [µM] | Activity (M12) | EC50 [4] [µM] |
| --- | --- | --- | --- | --- | --- | --- | --- | --- |
| inactive | 28 | Dose-dependent effect | – | CCOc1ccc(C2CCN(Cc3ccc([N+](=O)[O-])cc3)CC2)cc1NC(=O)c1ccccc1 | – | – | – | – |
| inactive | 51.8 | Dose-dependent effect | 77 | CCOc1ccc(C2CCN(Cc3ccc(N(CC)CC)cc3)CC2)cc1NC(=O)c1cnccn1 | Dose-dependent effect | 46.9 | Dose-dependent effect | 18.7 |
| inactive | 43.5 | Dose-dependent effect | – | CCOc1ccc(C2CCN(Cc3ccc(N)cc3)CC2)cc1NC(=O)c1cnccn1 | – | – | – | – |
| inactive | 28.7 | Dose-dependent effect | – | COc1ccc(C2CCN(Cc3ccc([N+](=O)[O-])cc3)CC2)cc1NC(=O)c1ccccc1 | – | – | – | – |
| inactive | 47 | Dose-dependent effect | 50 | CCOc1ccc(C2CCN(Cc3ccc(NC(C)=O)cc3)CC2)cc1NC(=O)c1cnccn1 | Dose-dependent effect | > 100 | Dose-dependent effect | 58 |
| inactive | 56 | Dose-dependent effect | – | CCN(CC)c1ccc(CN2CCC(c3ccc(OC)c(NC(=O)c4cnccn4)c3)CC2)cc1 | – | – | – | – |
| inactive | 45 | Dose-dependent effect | – | CC(C)Oc1ccc(C2CCN(Cc3ccc([N+](=O)[O-])cc3)CC2)cc1NC(=O)c1ccccc1 | – | – | – | – |
| inactive | 38.8 | Dose-dependent effect | 72.3 | COc1ccc(C2CCN(Cc3ccc(N)cc3)CC2)cc1NC(=O)c1cnccn1 | Dose-dependent effect | > 100 | Dose-dependent effect | 73.7 |
